Here are results for 1 molecule from ChEMBL document CHEMBL4819117, “Probing cytochrome P450 (CYP) bioactivation with chloromethylindoline bioprecursors derived from the duocarmycin family of compounds” (Bioorg Med Chem, 2021).

Data set [1] has as its target T1, Cytochrome P450 1A1 (Homo sapiens, UniProt P04798).
T1 sequence (P04798 whole entry): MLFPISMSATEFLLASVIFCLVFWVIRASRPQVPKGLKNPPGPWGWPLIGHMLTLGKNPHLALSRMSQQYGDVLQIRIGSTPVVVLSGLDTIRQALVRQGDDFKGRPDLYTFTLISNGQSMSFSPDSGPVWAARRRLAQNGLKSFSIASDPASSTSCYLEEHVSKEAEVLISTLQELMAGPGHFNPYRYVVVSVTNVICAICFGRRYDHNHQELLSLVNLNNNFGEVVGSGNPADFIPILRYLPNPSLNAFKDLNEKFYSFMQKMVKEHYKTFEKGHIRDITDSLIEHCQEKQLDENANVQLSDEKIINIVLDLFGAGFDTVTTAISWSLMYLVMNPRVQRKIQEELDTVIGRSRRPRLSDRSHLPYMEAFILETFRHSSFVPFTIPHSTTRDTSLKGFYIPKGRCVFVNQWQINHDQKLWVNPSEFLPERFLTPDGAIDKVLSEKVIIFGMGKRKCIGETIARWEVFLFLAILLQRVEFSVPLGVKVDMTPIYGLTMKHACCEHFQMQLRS
Description: Drug metabolism assessed as recombinant human CYP1A1-mediated metabolite M6 with m/z 373.1 formation at 50 uM incubated for 1 hr in presence of reconstituted protein system by LC-MS analysis. It is filed as ADME. Conditions: recombinant enzyme. The method, boiled down:
(§1)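 Substrate (50 μM) incubated at 37 °C with human recombinant CYP1A1 in a reconstituted system: NADPH cytochrome P450 reductase, freshly prepared DLPC (240 μM), 100 mM potassium phosphate pH 7.4. Reaction was started with NADPH (1 mM final) and aliquots quenched into dichloromethane over 60 min. Metabolites were profiled by HPLC with photodiode array and ESI⁺ quadrupole MS.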

Data set [2] deals with EJ. In words: Antiproliferative activity against human EJ138 cells assessed as inhibition of cell growth preincubated for 1 hr with human CYP1A2 expressing bactosomes measured after 96 hrs by MTT assay. It is filed as functional, cell-based. Put shortly:
(§2)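 Compound (50 μM) incubated 1 h at 37 °C with 20 pmol CYP bactosomes (CYP null, 1A1, 1A2, 1B1 or 3A4) in 2 mM NADPH, 1 mM MgCl₂, Tris-HCl pH 7.4. Metabolites were extracted with acetonitrile, centrifuged, and the supernatant dried and taken up in DMSO. EJ138 cells were exposed 96 h and growth read by MTT assay.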
A general note: Tetrazolium dyes change colour on reduction, which living cells bring about.

Data set [3] deals with T1, Cytochrome P450 1A1. In words: Drug metabolism assessed as human CYP1A1 expressed in bactosomes assessed as (3-(chloromethyl)-6-hydroxyindolin-1-yl)(5-methoxy-1H-indol-2-yl)methanone formation measured after 1 hr by LC-MS analysis. The class given is ADME. The note with it: recombinant enzyme.
Data set [4] concerns EJ. Description: Antiproliferative activity against human EJ138 cells assessed as inhibition of cell growth preincubated for 1 hr with human CYP1A1 expressing bactosomes measured after 96 hrs by MTT assay. The class given is functional, cell-based. The method, boiled down:
as §2

Data set [5] deals with T1, Cytochrome P450 1A1. In words: Drug metabolism assessed as recombinant human CYP1A1-mediated metabolite M2 with m/z 357.1 formation at 50 uM incubated for 1 hr in presence of reconstituted protein system by LC-MS analysis. It is filed as ADME. The note with it: recombinant enzyme. Put shortly:
as §1

Data set [6] concerns Cytochrome P450. In words: Drug metabolism in human liver microsomes assessed as CYP-mediated metabolite M23 formation at 0.5 to 23.5 uM prewarmed for 5 mins followed by NADPH addition and measured after 30 mins by HPLC-fluorescence detector analysis. The class given is ADME. Conditions: 35 min, dose 0.5-23.5 µM. (Liver microsomes are a subcellular fraction often used to study metabolism.)

The test system of data set [7] is EJ. Description: Potentiation factor, ratio of IC50 for antiproliferative activity against human EJ138 cells preincubated for 1 hr with CYP null bactosomes to IC50 for antiproliferative activity against human EJ138 cells preincubated for 1 hr with human CYP1A1 expressing bactosomes. It is filed as functional. The method, boiled down:
(§3)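 Potentiation factor = IC₅₀ in EJ138 given control (CYP null) bactosome extract ÷ IC₅₀ with the named CYP isoform extract. Extracts came from 1 h, 37 °C incubations of 50 μM compound with 20 pmol bactosomes plus 2 mM NADPH, 1 mM MgCl₂, Tris-HCl pH 7.4. Cells were exposed 96 h and read by MTT.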

The next data set has as its system CHO. In words: Antiproliferative activity against wild type chinese hamster CHO cells deficit in CYPs assessed as inhibition of cell growth after 96 hrs by MTT assay. The class given is functional, cell-based. The note with it: Cricetulus griseus. The method, boiled down:
(§4)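 Cells kept as monolayers at 37 °C in 5% CO2: EJ-138 and RT112 in RPMI 1640 with 10% FBS, sodium pyruvate and 2 mM L-glutamine; CHO and CHO-1A1 in DMEM. Compounds were taken from DMSO stocks into medium over 0.001–100 μM, with final DMSO ≤0.1%. Exposure lasted 96 h, then MTT read-out. IC50 values are mean ± SD of at least three independent assays.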

A further data set concerns the target T2, Cytochrome P450 1A2 (Homo sapiens, UniProt P05177).
T2 sequence (P05177 whole entry): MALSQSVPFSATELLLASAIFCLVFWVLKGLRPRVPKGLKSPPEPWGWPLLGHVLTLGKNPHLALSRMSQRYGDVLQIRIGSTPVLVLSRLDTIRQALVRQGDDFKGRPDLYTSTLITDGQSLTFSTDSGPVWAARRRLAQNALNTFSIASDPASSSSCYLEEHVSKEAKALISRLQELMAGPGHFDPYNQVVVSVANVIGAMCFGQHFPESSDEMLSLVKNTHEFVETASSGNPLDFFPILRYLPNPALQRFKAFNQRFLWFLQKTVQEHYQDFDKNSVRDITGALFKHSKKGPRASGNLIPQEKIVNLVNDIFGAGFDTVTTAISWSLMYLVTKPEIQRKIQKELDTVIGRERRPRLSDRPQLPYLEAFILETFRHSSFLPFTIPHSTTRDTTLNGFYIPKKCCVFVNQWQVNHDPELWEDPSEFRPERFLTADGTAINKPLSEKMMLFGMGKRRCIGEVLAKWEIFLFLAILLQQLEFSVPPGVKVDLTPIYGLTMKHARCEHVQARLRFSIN
In words: Drug metabolism assessed as human CYP1A2 expressed in bactosomes assessed as (3-(chloromethyl)-6-hydroxyindolin-1-yl)(5-methoxy-1H-indol-2-yl)methanone formation measured after 1 hr by LC-MS analysis. The class given is ADME. The note with it: recombinant enzyme.

For another data set, the system named is RT-112. In words: Antiproliferative activity against human RT112 cells proficient in CYP1A1 assessed as inhibition of cell growth after 96 hrs by MTT assay. It is filed as functional, cell-based. The note with it: RT-112, 96 h. The method, boiled down:
as §4

Data set [8] in a line: Selectivity ratio of IC50 for antiproliferative activity against wild type chinese hamster CHO cells deficit in CYPs to IC50 for antiproliferative activity against chinese hamster CHO cells transfected with CYP1A1 by MTT assay. The class given is functional, Cricetulus griseus. Put shortly:
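CHO wild-type and CYP1A1-transfected CHO cells were grown in DMEM at 37 °C, 5% CO₂. Compounds from DMSO stocks were tested at 0.001–100 μM, final DMSO ≤0.1%, for 96 h, then MTT. Ratio = CHOwt IC₅₀ / CHO1A1 IC₅₀; IC₅₀ values are mean ± SD of at least three independent assays.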

The subject of data set [9] is EJ. In words: Potentiation factor, ratio of IC50 for antiproliferative activity against human EJ138 cells preincubated for 1 hr with CYP null bactosomes to IC50 for antiproliferative activity against human EJ138 cells preincubated for 1 hr with human CYP3A4 expressing bactosomes. It is filed as functional. The method, boiled down:
as §3

Data set [10] relates to Cytochrome P450. Description: Drug metabolism in human liver microsomes assessed as CYP-mediated metabolite M22 formation at 0.5 to 23.5 uM prewarmed for 5 mins followed by NADPH addition and measured after 30 mins by HPLC-fluorescence detector analysis. The class given is ADME. Conditions: 35 min, dose 0.5-23.5 µM.

Each structure is given as a SMILES string.

For orientation: IC50 means the concentration at which inhibition is half-maximal. On to `COc1ccc2[nH]c(C(=O)N3CC(CCl)c4ccccc43)cc2c1` (stereo not drawn), for which the Drug metabolism result on Cytochrome P450 1A1 [1] is listed as “Metabolite_Detected”; on Cytochrome P450 1A1 [3], “Metabolite_Notdetected”; at Cytochrome P450 1A1 [5] it was “Metabolite_Detected”; in the data set on Cytochrome P450 [6] it was “Metabolite_Detected”; on Cytochrome P450 1A2, “Metabolite_Notdetected”; with Cytochrome P450 [10], “Metabolite_Detected”. Further, the IC50 in the data set with EJ [2] came to 1.9 µM; in the data set with EJ [4] it was 2.5 µM; in the data set with CHO it was 11.4 µM; in the data set on RT-112, 8.04 µM. For the same molecule, the “Ratio IC50” value with EJ [7] stood at 6.9; in [8], 10; with EJ [9] it was 0.9.
